# Experimental data taken from paper PMC10639087 (Science signaling, 2023).
# How the values were obtained:
# [1] = target: T1, LSM12 (like-Sm protein 12) (Homo sapiens, UniProt Q3MHD2); test: biolayer interferometry, biotinylated protein on streptavidin sensor; format: binding
# Outline: (§1)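 Recombinant human protein, expressed in E. coli BL21 Star (DE3) as an N-terminal 6xHis-GST-TEV fusion, was biotinylated (NHS-LC-biotin) and moved into 110 mM KCl, 10 mM NaCl, 20 mM Hepes pH 7.2 with 1% BSA. SAX sensors were equilibrated 30 s, loaded with 70 nM bait for 15 s, and re-equilibrated 60 s. They were exposed to NAADP (1:2 serial dilutions, 500 to 15.6 nM), then dissociated 210 to 300 s.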
# [2] = target: T2, JPT2 (Jupiter microtubule-associated homolog 2) (Homo sapiens, UniProt Q9H910); test: as above; format: binding
# T2 sequence (Q9H910 1-190): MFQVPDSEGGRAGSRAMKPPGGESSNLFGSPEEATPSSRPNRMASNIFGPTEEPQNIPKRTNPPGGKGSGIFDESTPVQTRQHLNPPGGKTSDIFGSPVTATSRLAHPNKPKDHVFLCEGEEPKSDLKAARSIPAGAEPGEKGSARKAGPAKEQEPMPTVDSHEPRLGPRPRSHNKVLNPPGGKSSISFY
# Outline: as §1
# [3] = target: T1, LSM12 (like-Sm protein 12); test: […]-NAADP displacement, PVDF filter binding
# [4] = target: T2, JPT2 (Jupiter microtubule-associated homolog 2); test: […]-NAADP displacement, PVDF filter binding
# T1 sequence (Q3MHD2 whole entry, the tested form may be a part): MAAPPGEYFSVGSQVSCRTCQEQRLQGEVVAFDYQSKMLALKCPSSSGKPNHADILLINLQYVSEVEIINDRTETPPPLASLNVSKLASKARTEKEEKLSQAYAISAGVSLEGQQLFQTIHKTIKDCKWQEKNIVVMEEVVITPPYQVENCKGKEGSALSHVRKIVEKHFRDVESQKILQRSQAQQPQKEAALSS
SMILES,Kd [1],Kd [2],IC50 [3],IC50 [4]
Nc1ncnc2c1ncn2[C@@H]1O[C@H](COP(=O)(O)OP(=O)(O)OC[C@H]2O[C@@H]([n+]3cccc(C(=O)O)c3)[C@H](O)[C@@H]2O)[C@@H](O)[C@H]1OP(=O)(O)O [NAADP],2.03 ± 0.41 nM,5.71 ± 1.8 nM,0.703 ± 0.1 nM,1.09 ± 0.1 nM
NC(=O)c1ccc[n+]([C@@H]2O[C@H](COP(=O)(O)OP(=O)(O)OC[C@H]3O[C@@H](n4cnc5c(N)ncnc54)[C@H](OP(=O)(O)O)[C@@H]3O)[C@@H](O)[C@H]2O)c1 [NADP],126 ± 35.6 nM,52.9 ± 8.6 nM,40.3 ± 25 nM,15.9 ± 4 nM
